According to ChEMBL document CHEMBL2150917, “Lignopurines: a new family of hybrids between cyclolignans and purines. Synthesis and biological evaluation” (2012):
Active and inactive are the calls of the source. The rule behind the calls is not given here.

Each compound was assayed on HT-29 (assay: Growth inhibition of human HT-29 cells after 72 hrs by SRB assay). Conditions: HT-29, 72 h.
Type: functional
In short: (§1)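 Cells seeded at 5×10^3/well in RPMI and attached for 18 h drug-free. Samples added in DMSO/H2O 3:7 for 72 h exposure. Cells then fixed with cold TCA for 60 min at 4 °C, stained with 0.4% SRB in 1% acetic acid for 10 min, stain solubilized in Tris and read at 490 nm. GI50 from 100×[(T−T0)/(C−T0)]=50; mean of triplicates.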

First: COC(=O)[C@@H]1C(C=O)=Cc2cc3c(cc2[C@H]1c1cc(OC)c(OC)c(OC)c1)OCO3 [PODOPHYLLIC ALDEHYDE]
Second: COc1cc([C@@H]2c3cc4c(cc3C=C(C=O)[C@H]2C(=O)OCCCCCCBr)OCO4)cc(OC)c1OC
The GI50 of the first is 19-fold lower: 0.039 µM for the first, 0.74 µM for the second.

First: COc1cc([C@@H]2c3cc4c(cc3C=C(C=O)[C@H]2C(=O)OCCCCCCn2cnc3ncnc(Cl)c32)OCO4)cc(OC)c1OC
Second: COc1cc([C@@H]2c3cc4c(cc3C=C(C=O)[C@H]2C(=O)OCCCn2cnc3c(Cl)ncnc32)OCO4)cc(OC)c1OC
The GI50 of the first is 1.9-fold higher: 1.7 µM for the first, 0.91 µM for the second.

Compared with `COc1cc([C@@H]2c3cc4c(cc3[C@@H](O[C@@H]3O[C@@H]5CO[C@@H](C)O[C@H]5[C@H](O)[C@H]3O)[C@H]3COC(=O)[C@H]23)OCO4)cc(OC)c1O` [ETOPOSIDE], `COc1cc([C@@H]2c3cc4c(cc3[C@H](O)[C@@H](CO)[C@H]2C(=O)OCCCBr)OCO4)cc(OC)c1OC` is 67-fold lower in GI50: 9.4 µM for the first, 0.14 µM for the second.

First: CCCNCC1=Cc2cc3c(cc2[C@@H](c2cc(OC)c(OC)c(OC)c2)[C@@H]1C(=O)OCCCCCCn1cnc2c(Cl)ncnc21)OCO3
Second: COc1cc([C@@H]2c3cc4c(cc3C=C(C=O)[C@H]2C(=O)OCCCn2cnc3cncnc32)OCO4)cc(OC)c1OC
The GI50 of the first is 3.1-fold higher: 2.2 µM for the first, 0.71 µM for the second.

For `COc1cc([C@@H]2c3cc4c(cc3C=C(C=O)[C@H]2C(=O)OCc2ccc(Cn3cnc5c(Cl)ncnc53)cc2)OCO4)cc(OC)c1OC`, the GI50 was 0.051 µM.

Each compound was assayed on HeLa (assay: Induction of cell cycle arrest in human HeLa cells assessed as accumulation at G2/M phase at 1 uM after 24 hrs by propidium iodide staining-based FACS flow cytometry). Conditions: not given.
Type: functional
In short: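 Mycoplasma-negative HeLa cells in DMEM with 10% heat-inactivated FCS, 2 mM L-glutamine, penicillin/streptomycin, 37 °C, 5% CO2; exposed to 1 µM for 24 h alongside untreated controls. 3–5×10^5 cells fixed overnight in 70% ethanol at 4 °C, PBS-washed, 1 h with 1 mg/mL RNase A plus 20 µg/mL propidium iodide at room temperature; flow cytometry for % G2/M; three independent experiments.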

For `COc1cc([C@@H]2c3cc4c(cc3C=C(C=O)[C@H]2C(=O)OCCCCCCn2cnc3ncnc(Cl)c32)OCO4)cc(OC)c1OC`, the Activity was “Active”.
With `COc1cc([C@@H]2c3cc4c(cc3C=C(C=O)[C@H]2C(=O)OCCCn2cnc3c(Cl)ncnc32)OCO4)cc(OC)c1OC` the Activity was “Active”.
In the case of `COc1cc([C@@H]2c3cc4c(cc3C=C(C=O)[C@H]2C(=O)OCCCn2cnc3cncnc32)OCO4)cc(OC)c1OC`, the Activity is reported as “Active”.
`COc1cc([C@@H]2c3cc4c(cc3C=C(C=O)[C@H]2C(=O)OCc2ccc(Cn3cnc5c(Cl)ncnc53)cc2)OCO4)cc(OC)c1OC` was tested, and the Activity was “Active”.

These compounds were tested on A549 (assay: Growth inhibition of human A549 cells after 72 hrs by SRB assay). Conditions: A549, 72 h.
Type: functional
In short: as §1

Going from `COC(=O)[C@@H]1C(C=O)=Cc2cc3c(cc2[C@H]1c1cc(OC)c(OC)c(OC)c1)OCO3` [PODOPHYLLIC ALDEHYDE] to `COc1cc([C@@H]2c3cc4c(cc3C=C(C=O)[C@H]2C(=O)OCCCCCCBr)OCO4)cc(OC)c1OC`, the GI50 rises from 0.06 µM to 0.66 µM (11-fold).

First: COc1cc([C@@H]2c3cc4c(cc3C=C(C=O)[C@H]2C(=O)OCCCCCCn2cnc3ncnc(Cl)c32)OCO4)cc(OC)c1OC
Second: COc1cc([C@@H]2c3cc4c(cc3C=C(C=O)[C@H]2C(=O)OCCCn2cnc3c(Cl)ncnc32)OCO4)cc(OC)c1OC
The GI50 of the first is 1.6-fold higher: 1.2 µM for the first, 0.75 µM for the second.

Going from `COc1cc([C@@H]2c3cc4c(cc3[C@@H](O[C@@H]3O[C@@H]5CO[C@@H](C)O[C@H]5[C@H](O)[C@H]3O)[C@H]3COC(=O)[C@H]23)OCO4)cc(OC)c1O` [ETOPOSIDE] to `COc1cc([C@@H]2c3cc4c(cc3[C@H](O)[C@@H](CO)[C@H]2C(=O)OCCCBr)OCO4)cc(OC)c1OC`, the GI50 falls from 2.2 µM to 0.14 µM (16-fold).

First: CCCNCC1=Cc2cc3c(cc2[C@@H](c2cc(OC)c(OC)c(OC)c2)[C@@H]1C(=O)OCCCCCCn1cnc2c(Cl)ncnc21)OCO3
Second: COc1cc([C@@H]2c3cc4c(cc3C=C(C=O)[C@H]2C(=O)OCCCn2cnc3cncnc32)OCO4)cc(OC)c1OC
The GI50 of the first is 2.9-fold higher: 2.3 µM for the first, 0.79 µM for the second.

With `COc1cc([C@@H]2c3cc4c(cc3C=C(C=O)[C@H]2C(=O)OCc2ccc(Cn3cnc5c(Cl)ncnc53)cc2)OCO4)cc(OC)c1OC` the GI50 was 0.029 µM.

These compounds were tested on HeLa (assay: Disruption of microtubule network in human HeLa cells at 1 uM after 24 hrs by DAPI staining-based confocal laser scanning microscopy relative to control). Conditions: not given.
Type: cell-based
In short: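 HeLa cells in DMEM with 10% heat-inactivated FCS, 2 mM L-glutamine, penicillin/streptomycin, 37 °C, 5% CO2, grown on poly-L-lysine coverslips; 1 µM, 24 h. Fixed in 4% paraformaldehyde in HPEM (pH 6.6), 0.5% Triton X-100 permeabilized, anti-alpha-tubulin mouse mAb (1:150), Cy2 anti-mouse IgG, DAPI nuclei; confocal imaging versus untreated cells; at least three experiments.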

In the case of `COc1cc([C@@H]2c3cc4c(cc3C=C(C=O)[C@H]2C(=O)OCCCCCCn2cnc3ncnc(Cl)c32)OCO4)cc(OC)c1OC`, the Activity is reported as “Active”.
With `COc1cc([C@@H]2c3cc4c(cc3C=C(C=O)[C@H]2C(=O)OCCCn2cnc3c(Cl)ncnc32)OCO4)cc(OC)c1OC` the Activity was “Active”.
With `COc1cc([C@@H]2c3cc4c(cc3C=C(C=O)[C@H]2C(=O)OCCCn2cnc3cncnc32)OCO4)cc(OC)c1OC` the Activity was “Active”.
For `COc1cc([C@@H]2c3cc4c(cc3C=C(C=O)[C@H]2C(=O)OCc2ccc(Cn3cnc5c(Cl)ncnc53)cc2)OCO4)cc(OC)c1OC`, the Activity was “Active”.

These compounds were tested on MDA-MB-231 (assay: Growth inhibition of human MDA-MB-231 cells after 72 hrs by SRB assay). Conditions: MDA-MB-231, 72 h.
Type: functional
In short: as §1

Going from `COC(=O)[C@@H]1C(C=O)=Cc2cc3c(cc2[C@H]1c1cc(OC)c(OC)c(OC)c1)OCO3` [PODOPHYLLIC ALDEHYDE] to `COc1cc([C@@H]2c3cc4c(cc3C=C(C=O)[C@H]2C(=O)OCCCCCCBr)OCO4)cc(OC)c1OC`, the GI50 rises from 0.2 µM to 1.8 µM (9-fold).

First: COc1cc([C@@H]2c3cc4c(cc3C=C(C=O)[C@H]2C(=O)OCCCCCCn2cnc3ncnc(Cl)c32)OCO4)cc(OC)c1OC
Second: COc1cc([C@@H]2c3cc4c(cc3C=C(C=O)[C@H]2C(=O)OCCCn2cnc3c(Cl)ncnc32)OCO4)cc(OC)c1OC
The GI50 of the first is 1.5-fold higher: 3.7 µM for the first, 2.4 µM for the second.

Going from `COc1cc([C@@H]2c3cc4c(cc3[C@@H](O[C@@H]3O[C@@H]5CO[C@@H](C)O[C@H]5[C@H](O)[C@H]3O)[C@H]3COC(=O)[C@H]23)OCO4)cc(OC)c1O` [ETOPOSIDE] to `COc1cc([C@@H]2c3cc4c(cc3[C@H](O)[C@@H](CO)[C@H]2C(=O)OCCCBr)OCO4)cc(OC)c1OC`, the GI50 falls from 7.2 µM to 0.16 µM (45-fold).

First: CCCNCC1=Cc2cc3c(cc2[C@@H](c2cc(OC)c(OC)c(OC)c2)[C@@H]1C(=O)OCCCCCCn1cnc2c(Cl)ncnc21)OCO3
Second: COc1cc([C@@H]2c3cc4c(cc3C=C(C=O)[C@H]2C(=O)OCCCn2cnc3cncnc32)OCO4)cc(OC)c1OC
The GI50 of the first is 2.2-fold lower: 3.5 µM for the first, 7.7 µM for the second.

`COc1cc([C@@H]2c3cc4c(cc3C=C(C=O)[C@H]2C(=O)OCc2ccc(Cn3cnc5c(Cl)ncnc53)cc2)OCO4)cc(OC)c1OC` showed a GI50 of 0.81 µM.
